Most compounds without a hit are left out; they make up all but 2.5% or so of the library.
ADAM10 inh = human ADAM10 inhibitors, primary screen, biochemical, QFRET, HTS; Disintegrin and metalloproteinase domain-containing protein 10 (Homo sapiens), O14672; recombinant ADAM10, EDANS/DABCYL FRET peptide cleavage, 3 h; inhibition, % at 7 µM; actives 0.62% (n = 370,000); AID 720582, 2013;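 active = inhibition above a per-campaign cutoff equal to the mean of compounds falling between control-based bounds plus 3 SD, cut at about 20% in these data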
GASC-1 inh = inhibitors of GASC-1 histone demethylase, primary screen, biochemical, fluorescence, DELFIA europium; GST-JMJD2C(1-420) H3K9me3 demethylation; Lysine-specific demethylase 4C (Homo sapiens), Q9H3R0; actives 0.069% (n = 330,000); inhibition, % at 2.35 µM;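 active = more than half of a compound's replicate wells show inhibition beyond 50%, single wells judged on their own value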;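 also: signal counts dimethyl H3K9 product captured on neutravidin plate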
NR2E3 ag-1 = NR2E3 agonists in two-hybrid cells, primary screen, cell-based, luminescence, CHO-S, Gal4-NCOR/VP16-NR2E3; actives 0.35% (n = 360,000); luciferase; inhibition of corepressor binding, % at 3.98 µM; AID 602229, 2012; Photoreceptor-specific nuclear receptor (Homo sapiens), Q9Y5X4;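 active = inhibition above the mean of all tested compounds plus 3 SD, cut at about 70% in these data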;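 also: higher means lower luciferase signal from less NR2E3 corepressor binding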
NR2E3 ag-2 = inhibitors of NR2E3-RetCOR corepressor binding, primary screen, NR2E3 agonist project, biochemical, TR-FRET, GST-NR2E3, biotin-RetCOR; inhibition of corepressor binding, % at 4.78 µM; 1536-well; AID 2300, 2010; actives 0.12% (n = 320,000); Photoreceptor-specific nuclear receptor (Homo sapiens), Q9Y5X4;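 active = percent inhibition above the cutoff of mean plus 3 SD of all tested compounds, set per screening campaign, cut at about 20% in these data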
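Format: 1536-well format; test system: GST-NR2E3 and biotin-RetCOR proteins; read-out basis: percent inhibition of TR-FRET ratio; timing: 5 h incubation at 4 °C; detection: time-resolved FRET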
proKLK7 act = proKLK7 zymogen activators, primary screen, biochemical, fluorescence intensity | Kallikrein-7 (Homo sapiens), P49862 | purified proKLK7, EDANS-DABCYL substrate fluorescence; 100% is mature enzyme control, 0% vehicle | activation, % at 7 µM | actives 0.9% (n = 370,000);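 active = activation above the mean of all tested compounds plus 3 SD, computed per campaign excluding outliers beyond control limits, cut at about 13% in these data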
ADAM17 inh = ADAM17 inhibitors, primary screen, biochemical, QFRET; Disintegrin and metalloproteinase domain-containing protein 17 (Homo sapiens), P78536; recombinant ADAM17, EDANS/DABCYL FRET peptide cleavage; inhibition, % at 6.95 µM; actives 0.83% (n = 370,000);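 active = inhibition above the mean of compounds lying between control limits plus 3 SD, set per campaign, cut at about 8.5% in these data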
KLK7 act conf = proKLK7 zymogen activators, confirmation, biochemical, fluorescence intensity, triplicate | purified proKLK7, EDANS-DABCYL substrate fluorescence; scaled: vehicle 0, mature enzyme 100 | shares compounds with proKLK7 act | activation, % at 7 µM | actives 68% (n = 3,200);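 active = activation, as change over the incubation, above the mean of all tested compounds plus 3 SD, cut at about 13% in these data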
EDANS-DABCYL int = EDANS-DABCYL substrate optical interference, artefact control for kallikrein-7 zymogen activator project, biochemical, fluorescence intensity, high throughput; shares compounds with proKLK7 act; no enzyme, 4 h; solvent 0%, active enzyme control 100%; activation, % at 7 µM; actives 80% (n = 3,200); AID 686952, 2013;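 active = activation above the all-compound mean plus 3 SD, ignoring values outside control-based bounds, cut at about 4.8% in these data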;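 also: value is the 4 h activation minus the activation read at time zero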
K7 EDANS ctr = optically interferes with EDANS-DABCYL fluorescence, kallikrein-7 activator counter-screen. shares compounds with proKLK7 act. EDANS-DABCYL peptide fluorescence interference, no enzyme. EC50, µM. actives 20% (n = 250). AID 720493;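 active = compounds that raise the fluorescence signal in this interference counterscreen, with EC50 at or below 10 µM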;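 also: intact quenched peptide substrate alone read at 355 nm excitation and 520 nm emission; signal is fluorescence gain from T0 to T4 after four hours at room temperature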
Numbers stand for hits.

For COCCCn1cc(CN2CC(N3CCN(CCO)CC3)CS2(=O)=O)nn1 (stereo not drawn) the results were ADAM10 inh inactive, NR2E3 ag-1 inactive, proKLK7 act inactive and ADAM17 inh inactive.
Screening CN[C@H]1C[C@H]2c3[nH]c4ccccc4c3CCN2C(=O)[C@H]1[C@H](C)O returned ADAM10 inh inactive, NR2E3 ag-1 inactive, proKLK7 act 28, ADAM17 inh inactive, KLK7 act conf 14 and EDANS-DABCYL int 13.
`Nc1ccc(S(=O)(=O)Nc2ccc(C(=O)c3ccccc3)cc2)cc1` gave ADAM10 inh inactive, GASC-1 inh inactive, NR2E3 ag-1 inactive, NR2E3 ag-2 inactive, proKLK7 act inactive and ADAM17 inh inactive.
O=Cc1c(SCCO)nc2ccccn2c1=O was read as ADAM10 inh inactive, GASC-1 inh inactive, NR2E3 ag-1 inactive, NR2E3 ag-2 inactive, proKLK7 act 31, ADAM17 inh inactive, KLK7 act conf 23 and EDANS-DABCYL int 24.
For COc1cc2c(cc1OC)CN(CC(=O)NC(=O)NCc1ccco1)CC2 the results were ADAM10 inh inactive, GASC-1 inh inactive, NR2E3 ag-1 inactive, NR2E3 ag-2 inactive, proKLK7 act 48, ADAM17 inh inactive, KLK7 act conf 14 and EDANS-DABCYL int 14.
Screening Cc1noc(C)c1CSCC(=O)Nc1nc2ccc(S(C)(=O)=O)cc2s1 returned ADAM10 inh inactive, GASC-1 inh inactive, NR2E3 ag-1 inactive, NR2E3 ag-2 inactive, proKLK7 act inactive and ADAM17 inh inactive.
`Cc1cccc(N2CCN(Cc3cn(C)nc3-c3ccccc3F)CC2)n1` gave ADAM10 inh inactive, GASC-1 inh inactive, NR2E3 ag-1 inactive, NR2E3 ag-2 inactive, proKLK7 act inactive and ADAM17 inh inactive.
Screening CCOC(=O)N1CCN(C(=O)c2cc3c(=O)n4ccccc4nc3s2)CC1 returned ADAM10 inh inactive, GASC-1 inh inactive, NR2E3 ag-1 inactive, NR2E3 ag-2 inactive, proKLK7 act 17, ADAM17 inh inactive, KLK7 act conf 90 and EDANS-DABCYL int 78.
CC(=O)c1cc(Cl)ccc1OC(=O)c1ccco1 was read as ADAM10 inh inactive, GASC-1 inh inactive, NR2E3 ag-1 inactive, NR2E3 ag-2 inactive, proKLK7 act inactive and ADAM17 inh inactive.
Screening COc1ccc(NS(=O)(=O)c2cccc(C(=O)N/N=C(/C)c3ccc(-n4ccnc4)cc3)c2)cc1 returned ADAM10 inh inactive, NR2E3 ag-1 inactive, proKLK7 act inactive and ADAM17 inh inactive.
Screening COc1ccc(/C=C(/NC(=O)c2ccccc2)C(=O)N/N=C/c2sccc2C)cc1 returned ADAM10 inh inactive, GASC-1 inh inactive, NR2E3 ag-1 inactive, NR2E3 ag-2 inactive, proKLK7 act 24, ADAM17 inh inactive, KLK7 act conf 152 and EDANS-DABCYL int 122.
`O=C(Cn1nc(C(=O)O)c2ccccc2c1=O)Nc1ccccc1C(F)(F)F` gave ADAM10 inh inactive, GASC-1 inh inactive, NR2E3 ag-1 inactive, NR2E3 ag-2 inactive, proKLK7 act inactive and ADAM17 inh inactive.
